PubChem BioAssay AID1385 (PCMD, 2008)
Hit rate of the full screen: of about 200,000 compounds, about 170 (0.085%) were called active.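 The calls were made as follows: active = inhibition above 40% at the single screening dose; inactive = the rest.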 The sample as a whole holds a higher share of actives than the screen did.

Each molecule was assayed against DNA repair protein RAD51 homolog 1 (Homo sapiens) (UniProt Q06609) (assay: blockers of RAD51-mediated homologous recombination – biochemical, fluorescence, primary screen (AID 1385;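 also: 0% = DMSO control wells and 100% = blanks with heterologous ssDNA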)). Details: hRad51 DNA strand exchange, fluorescence dequenching; at 10 µM; active compounds read high.
Summary of the method: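 System: human Rad51 nucleoprotein filaments preassembled on unlabelled ssDNA. Reagent: labelled 47-mer dsDNA for strand exchange. Schedule: 30-min compound preincubation and 15-min exchange, both room temperature. Measured by: FRET fluorescence dequenching, excitation 485 nm, emission 520 nm. Read-out: Fluorescence-based percent inhibition, control- and blank-normalised. Benchmarks: plate controls and plate blanks.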

Sequence of DNA repair protein RAD51 homolog 1 (Homo sapiens) (Q06609 whole entry, looked up): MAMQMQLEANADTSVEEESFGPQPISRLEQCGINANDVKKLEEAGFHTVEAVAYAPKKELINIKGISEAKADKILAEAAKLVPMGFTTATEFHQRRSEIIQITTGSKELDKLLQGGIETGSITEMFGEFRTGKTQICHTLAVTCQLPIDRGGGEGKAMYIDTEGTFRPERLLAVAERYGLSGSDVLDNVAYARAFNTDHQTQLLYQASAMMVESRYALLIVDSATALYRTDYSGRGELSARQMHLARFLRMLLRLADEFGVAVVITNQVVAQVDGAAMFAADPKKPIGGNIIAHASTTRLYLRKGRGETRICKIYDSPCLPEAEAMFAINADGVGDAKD

Compound | inhibition
O=C1N=C(N2CCc3ccccc3C2)S/C1=C\c1ccc(O)cc1 | -11.2% (inactive)
C/C=C/C(=O)Nc1ccc(N2CCN(c3ccc(C(F)(F)F)cn3)CC2)nc1 | 19.9% (inactive)
CCOC(=O)c1ccc(S(=O)(=O)N(CCO)Cc2cc3cc(OC)c(OC)cc3[nH]c2=O)cc1 | -11% (inactive)
Cc1c(CCC(=O)O)c(=O)oc2cc3occ(-c4ccccc4)c3cc12 | 3.32% (inactive)
CCn1c(SCC(=O)N/N=C/c2ccccc2OCC(=O)O)nnc1-c1ccc(C(C)(C)C)cc1 | 8.66% (inactive)
COc1ccc(/C=N/n2nnnc2N)cc1OC | -13.6% (inactive)
O=C(O)c1ccccc1C(=O)Nc1ccccc1[N+](=O)[O-] | 10.6% (inactive)
COc1ccc(CN2CCOC2=O)cc1OC | -3.27% (inactive)
CC(OC(=O)c1ccc(NS(=O)(=O)c2ccc3[nH]c(=O)[nH]c3c2)cc1)C(=O)Nc1cccc(Cl)c1Cl (centres undefined) | 1.25% (inactive)
CC1(C)CC(=O)C=C(Nc2ccccc2)C1 | 8.69% (inactive)
CCCc1nc2c(c(=O)c3ccccc3n2C)c(=O)n1-c1cc(C)cc(C)c1 | 20% (inactive)
CC12CN3CCN(CC(C3)/C1=N\NC(=O)c1ccccc1N)C2 | -2.47% (inactive)
Cn1c(SCC(=O)N/N=C/c2ccc(O)c(O)c2)nc2ccccc21 | -10.2% (inactive)
O=S(=O)(c1cccc(-c2nnc3n2CCCCC3)c1)N1CCOCC1 | 6.72% (inactive)
Cc1ccc(-c2csc(-c3cc(C)on3)n2)cc1 | 9.91% (inactive)
CCn1c(CN2C(=O)CSc3ccccc32)n[nH]c1=S | 3.47% (inactive)
CC(C)c1cc(CN2CCOCC2)cc(C(C)C)c1O | -12.3% (inactive)
Cc1ccc(-c2nc(SCC(=O)Nc3ccccc3OC(F)F)c3c(C)c(C(=O)O)sc3n2)cc1 | -23.3% (inactive)
CSC1=NCCN1C(=O)c1ccc(S(=O)(=O)N2CCOCC2)cc1 | -4.11% (inactive)
O=S(=O)(c1ccccc1)N1CN(Cc2ccc(F)cc2)c2nc3ccccc3nc21 | 7.4% (inactive)
COc1ccc(CN(Cc2ccc(OC)cc2)C(=O)c2cccs2)cc1 | 2.36% (inactive)
Fc1ccccc1/C=N/n1c(-c2cccnc2)n[nH]c1=S | 5.39% (inactive)
COc1ccccc1-c1c(C#N)c(N)nc2c1CCC2 | -0.29% (inactive)
CCOC(=O)c1cc(C)nc(S(C)(=O)=O)c1C#N | 16% (inactive)

Compound | inhibition
Nc1c(Cl)cc(S(N)(=O)=O)cc1S(N)(=O)=O | 3.22% (inactive)
CCOC(=O)CN(C(=O)COc1nc(C)cc(C)c1C#N)c1ccc(Cl)cc1 | 1.01% (inactive)
CC(NCc1ccccc1OC1CCCC1)c1ccccc1 (centres undefined) | 15.6% (inactive)
Cc1cc(C)nc(Nc2n[nH]c(-c3ccccc3N)n2)n1 | 22.9% (inactive)
N#Cc1ccc(Oc2ccc(C(F)(F)F)cc2NC(=O)c2ccc(F)cc2)cc1 | 18.6% (inactive)
Cc1ccc2c(c1)nnc1nnc(SCC(=O)O)n12 | 3.89% (inactive)
Cc1cc(C(=O)OCC(=O)Nc2nccs2)c2ccccc2n1 | -4.52% (inactive)
COc1ccccc1-n1c(SCC(=O)O)nc2sc3c(c2c1=O)CCC3 | 4.79% (inactive)
CC(C)(C)c1ccc(/C=C2\Oc3c(ccc(O)c3CN3CCN(CCO)CC3)C2=O)cc1 | -31.8% (inactive)
NS(=O)(=O)c1ccc(NC(=O)COC(=O)c2cc3ccccc3oc2=O)cc1 | 3.3% (inactive)
CCC(CC)c1nnc(NS(=O)(=O)Cc2ccccc2)s1 | 84.4% (active)
CCC(=O)NC(=Nc1nc2ccccc2s1)NC(=O)CC | -4.35% (inactive)
CC(C)CC(=O)N/C(N)=N/c1nc2ccccc2s1 | 82.8% (active)
Cc1cc(-c2nc(C)c(-c3nnc(SCC(=O)Nc4ccccc4)n3C)s2)no1 | -5% (inactive)
Cc1ncn2cc(-c3ccc(Cl)cc3Cl)[nH]c(=O)c12 | -9.91% (inactive)
COC(=O)c1ccc(COc2cc([N+](=O)[O-])cc3cccnc23)cc1 | -2.29% (inactive)
O=C(NNC(=O)c1csc(-c2cccnc2)n1)Nc1ccc(Cl)cc1 | -5.17% (inactive)
C=CCSc1nnc(NC(=O)c2ccc(NC(C)=O)cc2)s1 | 4.61% (inactive)
Nc1c(N(CCO)C(=O)C2CCCCC2)c(=O)[nH]c(=O)n1Cc1ccccc1 | -7.08% (inactive)
CC(C)(C)n1cnnc1Sc1ccc([N+](=O)[O-])cn1 | 25.8% (inactive)
Cc1ccc(N2C(=O)CN=C2Nc2nc(C)cc(C)n2)cc1 | 7.92% (inactive)
NS(=O)(=O)c1ccc(CNC(=O)c2cnccn2)cc1 | 7.99% (inactive)
O=[N+]([O-])c1cc([N+](=O)[O-])c2cccnc2c1O | 5.92% (inactive)
O=C(NCCN1CCOCC1)c1ccc2c(c1)N(Cc1ccc(Cl)cc1)CCS2 | 22.5% (inactive)

Compound | inhibition
O=C1/C(=C/c2coc3ccc(O)cc3c2=O)SC(=S)N1c1ccccc1 | -16.3% (inactive)
Cc1nnc(Nc2ccccc2F)s1 | 21.3% (inactive)
CC(O)c1nc2c(c(=O)n(C)c(=O)n2C)n1C (centres undefined) | -23.8% (inactive)
CCC(C)(C)NC(=O)C(c1ccc(O)cc1)N(C(=O)Cn1nnc2ccccc21)c1ccc(NC(C)=O)cc1 (centres undefined) | -8.67% (inactive)
OCC[C@H]1C[C@H](O)[C@@H](O)[C@]2(CCCCO2)O1 | -1.38% (inactive)
CC(=O)OCCOCn1cnn2c(=O)c(Br)c(C)nc12 | 1.73% (inactive)
Cc1nc(-c2ccccc2)sc1-c1nnc(C2CC2)o1 | 13.8% (inactive)
CNC(=S)NNC(=O)c1oc2nc(-c3ccccc3)cc(-c3ccco3)c2c1N | -38.4% (inactive)
O=[N+]([O-])c1ccc2c(c1)C(O)n1nc(-c3ccccc3)nc1S2 (centres undefined) | 0.18% (inactive)
O=S(=O)(Cc1noc(-c2ccc(OC(F)(F)F)cc2)n1)c1ccc(F)cc1 | -2.58% (inactive)
CCc1nc(NCCO)c(C#N)c2c1CCCC2 | 18.4% (inactive)
Cc1cc(NC(=O)OC(C)C)ccc1-c1ccc(NC(=O)OC(C)C)cc1C | -19.8% (inactive)
CCNC(=S)N1CCN(CCN=CC2=C(O)CC(C)(C)CC2=O)CC1 | 16.2% (inactive)
CC(C)(C)c1cc(NC(=O)NN2CCOCC2)nn1-c1c(Cl)cc(Cl)cc1Cl | -14% (inactive)
O=C(O)COCC(=O)NCc1csc2ccc(Cl)cc12 | 15% (inactive)
Cc1ccc(CNC(=O)c2ccc3c(c2)S(=O)(=O)c2ccccc2C3=O)cc1 | 3.71% (inactive)
O=C1[C@@H]2C(c3cccnc3)=NO[C@@H]2C(=O)N1c1ccc(Cl)cc1Cl | -42% (inactive)
COc1ccc(OC)c(NC(=O)N[C@H](Cc2ccccc2)C(=O)NN)c1 | 19% (inactive)
O=C(Cc1cccc2ccccc12)NNC(=O)Nc1ccc(Cl)cc1 | 18.3% (inactive)
Cc1cc(C)cc(NC(=O)NC2CCN(CC(=O)Nc3cccc(Cl)c3C)CC2)c1 | -8.77% (inactive)
CCOc1ccc(C2NC(=S)NC3=C2CCc2ccccc23)cc1 (centres undefined) | 5.83% (inactive)
CC(NC(=O)C(=O)Nc1nccs1)c1ccccc1 (centres undefined) | 2.32% (inactive)
COc1ccc(CCn2ccc(O)c(Cc3ccc(Cl)cc3Cl)c2=O)cc1OC | 43.6% (active)
Cc1cc(=O)oc2cc(OCC(=O)Nc3nnc(C4CC4)s3)ccc12 | 27.8% (inactive)

Compound | inhibition
CCCc1c(C(=O)Nc2ccc(F)cc2)cnn1-c1ccccc1 | -9.46% (inactive)
COc1cccc(Nc2nc(N)c([N+](=O)[O-])c(NCc3ccco3)n2)c1 | 1.8% (inactive)
O=C(c1ccc(F)cc1)n1c(=S)nc2ccccn21 | 15.3% (inactive)
COc1ccc(/C(C)=N/N2CCOCC2)c(O)c1 | 16.1% (inactive)
Cc1ccc(C(=O)NNC2=Nc3cc([N+](=O)[O-])ccc3OC2)cc1 | 3.01% (inactive)
COc1ccccc1N1CCN(C(=O)CSc2ncnc3c2cnn3-c2ccc(C)c(C)c2)CC1 | -12.6% (inactive)
Cc1ccc(C)c2c1cc(C)c1nnc(SCC(=O)Nc3cccc(C(=O)O)c3)n12 | 3.44% (inactive)
NNC(=O)c1ccc(COCC(F)(F)C(F)F)cc1 | 1.4% (inactive)
CCC(C)(NC(=O)c1ccccn1)C(=O)NC1CCCCC1 (centres undefined) | 14.2% (inactive)
CC(=O)c1ccc(NC(=O)C2CC(=O)Nc3nc4ccccc4n32)cc1 (centres undefined) | -1.17% (inactive)
Cc1ccc(NC(=O)/C(=C/c2ccc([N+](=O)[O-])cc2)NC(=O)c2ccccc2)cc1 | -17.5% (inactive)
COc1cc(OC)c(OC)cc1/C=N/Nc1ncnc2c1[nH]c1ccc(C)cc12 | -8.84% (inactive)
CCOc1cc(NC(=O)c2ccccn2)c(OCC)cc1NC(=O)c1ccc(OC)cc1 | 0.44% (inactive)
COc1ccc(CCNC2=C(Cl)C(=O)N(Cc3ccccc3)C2=O)cc1OC | 8.51% (inactive)
O=C(CCc1ccccc1)NNc1ccc(F)cc1 | 4.26% (inactive)
Cc1cc(N2CCN(c3ccccc3)CC2)nc(N2CCOCC2)n1 | 26.8% (inactive)
NC(=O)c1ccc(NC(=O)COC(=O)c2ccc([N+](=O)[O-])cc2)cc1 | -14.5% (inactive)
Fc1ccc(-c2csc(-c3ccc(C4SCCS4)cc3)n2)cc1F | 1.29% (inactive)
Clc1ccc(C[n+]2cc(-c3ccc(Cl)cc3)n3c2CCC3)cc1 | 16.8% (inactive)
O=S(=O)(Nc1ccc(Cl)cn1)c1cnc(Cl)c(Br)c1 | 12% (inactive)
COc1ccc(CN2CC[C@H]3C=CC[C@@H](C(=O)N4CCOCC4)[C@H]3C2=O)cc1OC | -2.64% (inactive)
Cn1nccc1NS(=O)(=O)c1ccc(F)cc1 | -8.74% (inactive)
